# Experimental data: ChEMBL document CHEMBL4689842, “EUbOPEN Chemogenomics Library wave 1” (2021)
# System: HEK-293T
# Assay: Multiplex assay against HEK293T;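 on Population Tubulin-Different-Phenotype (%): share of the cells with healthy nuclei that show this phenotype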
# Assay type: toxicity, cell-based
# Settings: human
# In short: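 With compound added, live cells were imaged on a CQ1 microscope at 37°C and 5% CO2; staining with Hoechst33342, BioTracker Green Microtubule Cytoskeleton Dye, MitoTracker Red and Annexin V Alexa Fluor 680 had been done at seeding. The CellPathfinder machine-learning gating scheme split cells into Hoechst high-intensity objects or normal cells, normal cells into healthy, pyknosed or fragmented nuclei, and pyknosed cells into mitotic or apoptotic. The tubulin, mitochondrial-mass and membrane-permeability phenotypes are per cents of healthy-nucleus cells.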
# [1] = 12 h, 1 µM, compound concentration 1 uM, replicate 1
# [2] = 12 h, 1 µM, compound concentration 1 uM, replicate 2
# [3] = 12 h, 10 µM, compound concentration 10 uM, replicate 1
# [4] = 12 h, 10 µM, compound concentration 10 uM, replicate 2
# [5] = 24 h, 1 µM, compound concentration 1 uM, replicate 1
# [6] = 24 h, 1 µM, compound concentration 1 uM, replicate 2
# [7] = 24 h, 10 µM, compound concentration 10 uM, replicate 1
# [8] = 24 h, 10 µM, compound concentration 10 uM, replicate 2
# [9] = 48 h, 1 µM, compound concentration 1 uM, replicate 1
# [10] = 48 h, 1 µM, compound concentration 1 uM, replicate 2
# [11] = 48 h, 10 µM, compound concentration 10 uM, replicate 1
# [12] = 48 h, 10 µM, compound concentration 10 uM, replicate 2
smiles,measurement,setting,value
COc1cc(-n2cnc3cc(-c4ccc(Cl)cc4)sc3c2=O)ccc1OCCN1CCCC1,Population Apoptotic (%),[1],59%
same,Population Fragmented Nuclei (%),[1],8%
same,Population Healthy Nuclei (%),[1],32%
same,Population Hoechst High Intensity Objects (%),[1],15%
same,Population Membrane Permeable-Phenotype (%),[1],1%
same,Population Mitochondria Different-Phenotype (%),[1],96%
same,Population Mitotic Cells (%),[1],40%
same,Population Normal (%),[1],84%
same,Population Pyknosed Nuclei (%),[1],58%
same,Population Tubulin-Different-Phenotype (%),[1],93%
same,Total Cell Count,[1],212
same,Population Apoptotic (%),[2],20%
same,Population Fragmented Nuclei (%),[2],5%
same,Population Healthy Nuclei (%),[2],40%
same,Population Hoechst High Intensity Objects (%),[2],4%
same,Population Membrane Permeable-Phenotype (%),[2],7%
same,Population Mitochondria Different-Phenotype (%),[2],42%
same,Population Mitotic Cells (%),[2],80%
same,Population Normal (%),[2],95%
same,Population Pyknosed Nuclei (%),[2],53%
same,Population Tubulin-Different-Phenotype (%),[2],60%
same,Total Cell Count,[2],265
same,Population Apoptotic (%),[3],57%
same,Population Fragmented Nuclei (%),[3],23%
same,Population Healthy Nuclei (%),[3],1%
same,Population Hoechst High Intensity Objects (%),[3],23%
same,Population Membrane Permeable-Phenotype (%),[3],0%
same,Population Mitochondria Different-Phenotype (%),[3],75%
same,Population Mitotic Cells (%),[3],42%
same,Population Normal (%),[3],76%
same,Population Pyknosed Nuclei (%),[3],74%
same,Population Tubulin-Different-Phenotype (%),[3],75%
same,Total Cell Count,[3],285
same,Population Apoptotic (%),[4],79%
same,Population Fragmented Nuclei (%),[4],16%
same,Population Healthy Nuclei (%),[4],15%
same,Population Hoechst High Intensity Objects (%),[4],4%
same,Population Membrane Permeable-Phenotype (%),[4],33%
same,Population Mitochondria Different-Phenotype (%),[4],58%
same,Population Mitotic Cells (%),[4],20%
same,Population Normal (%),[4],95%
same,Population Pyknosed Nuclei (%),[4],67%
same,Population Tubulin-Different-Phenotype (%),[4],66%
same,Total Cell Count,[4],242
same,Population Apoptotic (%),[5],72%
same,Population Fragmented Nuclei (%),[5],11%
same,Population Healthy Nuclei (%),[5],37%
same,Population Hoechst High Intensity Objects (%),[5],14%
same,Population Membrane Permeable-Phenotype (%),[5],1%
same,Population Mitochondria Different-Phenotype (%),[5],100%
same,Population Mitotic Cells (%),[5],27%
same,Population Normal (%),[5],85%
same,Population Pyknosed Nuclei (%),[5],50%
same,Population Tubulin-Different-Phenotype (%),[5],86%
same,Total Cell Count,[5],207
same,Population Apoptotic (%),[6],27%
same,Population Fragmented Nuclei (%),[6],4%
same,Population Healthy Nuclei (%),[6],61%
same,Population Hoechst High Intensity Objects (%),[6],2%
same,Population Membrane Permeable-Phenotype (%),[6],7%
same,Population Mitochondria Different-Phenotype (%),[6],52%
same,Population Mitotic Cells (%),[6],72%
same,Population Normal (%),[6],97%
same,Population Pyknosed Nuclei (%),[6],33%
same,Population Tubulin-Different-Phenotype (%),[6],66%
same,Total Cell Count,[6],325
same,Population Apoptotic (%),[7],73%
same,Population Fragmented Nuclei (%),[7],31%
same,Population Healthy Nuclei (%),[7],0%
same,Population Hoechst High Intensity Objects (%),[7],30%
same,Population Membrane Permeable-Phenotype (%),[7],0%
same,Population Mitochondria Different-Phenotype (%),[7],0%
same,Population Mitotic Cells (%),[7],26%
same,Population Normal (%),[7],69%
same,Population Pyknosed Nuclei (%),[7],68%
same,Population Tubulin-Different-Phenotype (%),[7],0%
same,Total Cell Count,[7],277
same,Population Apoptotic (%),[8],90%
same,Population Fragmented Nuclei (%),[8],20%
same,Population Healthy Nuclei (%),[8],22%
same,Population Hoechst High Intensity Objects (%),[8],7%
same,Population Membrane Permeable-Phenotype (%),[8],21%
same,Population Mitochondria Different-Phenotype (%),[8],68%
same,Population Mitotic Cells (%),[8],9%
same,Population Normal (%),[8],92%
same,Population Pyknosed Nuclei (%),[8],57%
same,Population Tubulin-Different-Phenotype (%),[8],48%
same,Total Cell Count,[8],228
same,Population Apoptotic (%),[9],53%
same,Population Fragmented Nuclei (%),[9],13%
same,Population Healthy Nuclei (%),[9],62%
same,Population Hoechst High Intensity Objects (%),[9],9%
same,Population Membrane Permeable-Phenotype (%),[9],5%
same,Population Mitochondria Different-Phenotype (%),[9],73%
same,Population Mitotic Cells (%),[9],46%
same,Population Normal (%),[9],90%
same,Population Pyknosed Nuclei (%),[9],23%
same,Population Tubulin-Different-Phenotype (%),[9],67%
same,Total Cell Count,[9],312
same,Population Apoptotic (%),[10],20%
same,Population Fragmented Nuclei (%),[10],4%
same,Population Healthy Nuclei (%),[10],79%
same,Population Hoechst High Intensity Objects (%),[10],3%
same,Population Membrane Permeable-Phenotype (%),[10],6%
same,Population Mitochondria Different-Phenotype (%),[10],21%
same,Population Mitotic Cells (%),[10],79%
same,Population Normal (%),[10],96%
same,Population Pyknosed Nuclei (%),[10],16%
same,Population Tubulin-Different-Phenotype (%),[10],57%
same,Total Cell Count,[10],539
same,Population Apoptotic (%),[11],76%
same,Population Fragmented Nuclei (%),[11],45%
same,Population Healthy Nuclei (%),[11],0%
same,Population Hoechst High Intensity Objects (%),[11],29%
same,Population Membrane Permeable-Phenotype (%),[11],0%
same,Population Mitochondria Different-Phenotype (%),[11],100%
same,Population Mitotic Cells (%),[11],23%
same,Population Normal (%),[11],70%
same,Population Pyknosed Nuclei (%),[11],54%
same,Population Tubulin-Different-Phenotype (%),[11],100%
same,Total Cell Count,[11],270
same,Population Apoptotic (%),[12],89%
same,Population Fragmented Nuclei (%),[12],21%
same,Population Healthy Nuclei (%),[12],28%
same,Population Hoechst High Intensity Objects (%),[12],10%
same,Population Membrane Permeable-Phenotype (%),[12],12%
same,Population Mitochondria Different-Phenotype (%),[12],73%
same,Population Mitotic Cells (%),[12],10%
same,Population Normal (%),[12],89%
same,Population Pyknosed Nuclei (%),[12],50%
same,Population Tubulin-Different-Phenotype (%),[12],38%
same,Total Cell Count,[12],256
